Bioassay records from PubChem BioAssay.
Most compounds without a hit are left out; they make up all but 1.9% or so of the library.
FN deposition inh: fibronectin deposition inhibition. AH1F fibroblasts, Alexa488-fibronectin deposition fluorescence, overnight. inhibition, % at 12.6 µM. 350,000 tested, 0.086% active;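 active = mean inhibition across replicates of 30% or more, regardless of how many single replicates reach that level; inconclusive = mean under 30% yet at least half of replicates reach 30%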;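 note: positive control wells lacked labelled fibronectin entirely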
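Assay system: AH1F fibroblasts assembling fluorescent fibronectin matrix; Amount: 10000 AH1F cells per well; Buffer or medium: DMEM, 2% serum; Probe or stimulus: Alexa488-fibronectin, 24 nM final in well; Doses: single compound dose, delivered by pin transfer; Incubation: 1 h adhesion, overnight exposure; Measured by: fluorescence 485/525 nm; Read-out: fibronectin deposition inhibition.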
Cneo AK release: causes C. neoformans cell lysis; adenylate kinase release luminescence, 4 h; normalised: neutral wells 0, clomiphene wells 100; lysis activity, % at 15 µM; 360,000 tested, 0.2% active; AID 651654;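 active = mean lysis activity across replicates of at least 80%, whatever share of replicates individually reach that level; inactive = mean lysis activity below 80%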
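Material: C. neoformans cells; Schedule: 4 h static compound exposure, 37 °C, read 1 h post-reagent; Measured by: adenylate kinase release luminescence; Read-out: signal increase indicating cell lysis; Controls: Clomiphene as positive lysis control.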
Xi reactivation: reactivates the inactive X chromosome in mouse fibroblasts; XiGFP mouse fibroblasts, % GFP-positive cells imaging, 3 d; cells co-treated with 5-aza-dC sensitizer; scaled so ellipticine positive control = 100%; activation, % at 7.58 µM; 360,000 tested, 0.055% active; AID 743238;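 active = mean normalized replicate activation at least 10% and every replicate at or above 10%; inconclusive = only one of the two criteria met; inactive = mean below 10% and not all replicates reach 10%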;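 note: 0% = median of on-plate neutral control wells and 100% = ellipticine 6 µM median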
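System: 68-5-11 XiGFP fibroblast line | Buffer or medium: DMEM containing 5-aza-dC | Compound: Single point | Times: Compounds 3 days, fix/stain 15 min at room temperature | Benchmarks: Positive control ellipticine, 6 µM final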
PGC1a acetyl inh: modulators of PGC1a acetylation; inhibition, % at 15.6 µM; AID 651687; U2OS PGC1a acetylation, AlphaScreen anti-acetyl-lysine; with virally co-expressed GCN5 acetyltransferase; 350,000 tested, 0.17% active;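 active = every replicate shows inhibition of at least 40%; inconclusive = mean inhibition at least 40% but some replicate below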;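 note: 0% = neutral control wells and 100% = positive control wells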
DENV2 CPE rescue: DENV2-induced cell death inhibition; DENV2-infected cells, cytopathic effect rescue, plate reader; CPE inhibition, % at 9.99 µM; 350,000 tested, 1.7% active; AID 651640; in the data active = CPE inhibition above about 20%, passing the limit was not always enough; inconclusive = no clear call, values can overlap the other calls; tested in BHK-21 cells;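 note: 0% = median of neutral control wells and 100% = median of positive control wells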
F508del corr: CFTR F508del correction in bronchial cells | 350,000 tested, 0.36% active | activity (quench increase), % at 7.58 µM | AID 720511 | CFBE cells, YFP halide quenching; stimulated with forskolin plus potentiator P3; % fluorescence drop versus neutral controls;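 active = mean added fluorescence quench of at least 8% versus neutral control, with both replicates also reaching 8%; inconclusive = only one of the mean or replicate conditions met; inactive = mean below 8% and not both replicates reaching 8%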;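 note: cells transiently co-express mutant CFTR-F508del with the halide-sensitive YFP; corrector assay measuring rescue of mutant channel to the surface after 24 h compound exposure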
Numbers without * were called inactive; u = inconclusive; x = not tested or not shown; ! = not confirmed by another sample.

SMILES	FN deposition inh	Cneo AK release	Xi reactivation	PGC1a acetyl inh	DENV2 CPE rescue	F508del corr
CC(=O)N1CCCCN2[C@@H](CO)[C@H](c3ccc(C#Cc4ccccc4F)cc3)[C@@H]2C1	x	1	0	-5	23*	1
CCN(CC)S(=O)(=O)c1ccc2[nH]c(=O)cc(C(=O)NCC(c3ccco3)N3CCCC3)c2c1 (configuration not stated)	8	x	0	10	27*	0
Cc1ccc(S(=O)(=O)N(C)C[C@H]2OCCCC[C@@H](C)Oc3ccc(NS(=O)(=O)c4ccc(Cl)cc4)cc3C(=O)N([C@@H](C)CO)C[C@H]2C)cc1	-5	-1	0	-5	-6	-1
COc1cccc(S(=O)(=O)N[C@H]2CC[C@@H](CCn3cc(-c4ccccc4OC)nn3)O[C@@H]2CO)c1	-3	-1	0	-6	u	1
COCC(=O)N1CCCCN2[C@H](C1)[C@H](c1ccc(C#Cc3ccccc3)cc1)[C@@H]2CO	x	1	0	-6	40*	3
C[C@@H]1CCCCO[C@@H](CN(C)C(=O)c2ccccc2)[C@H](C)CN([C@H](C)CO)C(=O)c2cc(NS(=O)(=O)c3ccc(F)cc3)ccc2O1	x	-2	0	19	22*	0
CC(C)NC(=O)N(C)C[C@@H]1Oc2cc(C#CC(C)(C)O)ccc2S(=O)(=O)N([C@H](C)CO)C[C@H]1C	3	2	1	-5	5	2
O=C(C[C@H]1CC[C@@H]2[C@H](COC[C@H](O)CN2S(=O)(=O)c2ccccc2)O1)N1CCc2ccccc2C1	-1	-2	0	3	-1	-3
COCC#Cc1ccc([C@@H]2[C@@H](CO)N3C(=O)CN(C(=O)Nc4ccc(F)cc4)C[C@H]23)cc1	x	x	0	1	11	2
CO[C@H]1CN(C)C(=O)c2cc(NS(=O)(=O)c3ccc(C)cc3)ccc2OC[C@@H](C)NC[C@@H]1C	0	-2	0	-12	u	2
Cc1ccc(S(=O)(=O)N2C[C@H](O)COC[C@H]3O[C@@H](CC(=O)NCc4ccc5c(c4)OCO5)CC[C@@H]32)cc1	-3	1	0	1	-1	-3
CC=Cc1ccc2n(c1=O)C[C@H]1[C@H](CO)[C@@H](C(=O)NCCC)N(Cc3cocn3)[C@@H]21 (mixture of isomers)	x	41	0	x	78*	x
CN1CCN(CCOc2ccc(-c3ccccc3)cc2)CC1	-1	1	0	x	49*	1
O=C(C1CCCC1)N1CC[C@@H]2[C@H]1c1cc(Br)ccc1N[C@@H]2CO	10	x	0	12	-7	7
C[C@@H]1CN([C@H](C)CO)C(=O)c2c(c3ccccc3n2C)-c2ccccc2CO[C@H]1CN(C)S(=O)(=O)c1cccs1	-4	90*	0	-14	1	-4
C[C@@H]1CCCCO[C@@H](CN(C)C(=O)Cc2ccccc2)[C@H](C)CN([C@@H](C)CO)C(=O)c2cc(NS(=O)(=O)c3ccccc3)ccc2O1	-7	2	0	16	-8	1
CCN(CC)CCCNc1nc(-c2ccccc2)nc2ccccc12	-6	1	x	4	x	x
C[C@H](CO)N1C[C@H](C)[C@@H](CN(C)S(=O)(=O)c2cccs2)Oc2c(NS(=O)(=O)c3ccc(Cl)cc3)cccc2C1=O	x	-1	0	3	-2	-3
COCC(=O)Nc1ccc2c(c1)[C@H]1C[C@@H](CC(=O)NC3CCCCC3)O[C@H](CO)[C@H]1O2	5	1	0	-8	33*	0
C[C@@H]1CN([C@@H](C)CO)C(=O)c2cc(NC(=O)Nc3cccc4ccccc34)ccc2O[C@@H]1CN(C)C(=O)Nc1ccc2c(c1)OCO2	x	-2	0	2	-5	-1
CC1=CC(C)(C)Nc2ccccc21	x	-1	x	5	28*	0
O=C(CN1CCN(S(=O)(=O)c2ccccc2)CC1)Nc1ccccc1Cl	-7	5	0	2	-4	8.5*
C[C@@H]1CN([C@H](C)CO)C(=O)c2cc(C#C[C@@H](C)O)cnc2O[C@H]1CN(C)C(=O)c1ccc(F)cc1	1	-1	0	-13	43*!	4
CO[C@H]1CN(C)C(=O)c2ccc(NC(=O)Nc3cc(F)ccc3F)cc2OC[C@H](C)N(C(=O)c2ccccn2)C[C@H]1C	-5	0	0	7	9	1
O=C(Nc1ccc2c(c1)[C@H]1C[C@@H](CC(=O)N3CCCCC3)O[C@@H](CO)[C@H]1O2)C1CCC1	2	2	0	-6	26*	2
SMILES	FN deposition inh	Cneo AK release	Xi reactivation	PGC1a acetyl inh	DENV2 CPE rescue	F508del corr
COc1cccc(S(=O)(=O)N2CCCCN3[C@@H](CO)[C@@H](c4ccc(C#CCC(C)C)cc4)[C@@H]3C2)c1	9	84*	0	-13	-28	5
O=C(c1ccc(Cl)cc1)c1cc([N+](=O)[O-])ccc1N1CCOCC1	13	x	1	x	8	2
CC(C)n1cnnc1SCC(=O)Nc1cccnc1Cl	0	0	0	3	68*	1
COc1ccc(-c2ccc([C@H]3[C@@H](CO)N4CCCCN(CC5CCOCC5)C[C@@H]34)cc2)cc1	x	0	0	0	24*	0
COc1cc(OC)c2c(-c3cccc(-c4sccc4C(C)=O)c3)cc(=O)oc2c1	-19	-1	1	-3	-2	9.7*
COc1ccc(CN2[C@@H](CO)[C@@H]3c4ccccc4NC[C@@H]32)cc1	10	-2	0	4	66*	-1
CN1C(=O)c2cc(NC(=O)c3cccs3)ccc2OC[C@H]2O[C@@H](CC(=O)NCCN3CCCCC3)CC[C@H]21	3	-5	0	1	4	1
CCc1nc2c(OCc3cccc(Cl)c3)cccn2c1N(C)C(=O)c1ccncc1	0	-1	0	x	12	0
